ChEMBL document CHEMBL3259550, “Polycyclic propargylamine and acetylene derivatives as multifunctional neuroprotective agents” (Eur J Med Chem, 2014)
The source made the active and inactive calls. The rule behind the calls is not given here.

Legend:
[1] = species on record: Papio papio; test: Inhibition of MAO-B in baboon liver mitochondrial fraction using MMTP substrate at 300 uM
[2] = Antiapoptotic activity against serum deprivation-induced human SK-N-BE(2) cells assessed as viable cells at 10 uM after 36 hrs incubation by DePsipher agent relative to control; format: functional
In short: (§1)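 SK-N-BE(2) neuroblastoma cells grown in F12 with 10% FBS, Pen/Strep and fungizone at 37 °C. At 80% confluency they were serum-deprived for 24 h, then seeded at 1 x 10^6 cells per 2 mL serum-deprived medium containing compound in DMSO (1.25% v/v final). Cells were incubated 36 h, stained with DePsipher dye 20 min at 37 °C and run by flow cytometry (50 000 events; FL-1 green, FL-2 red). % viable = (Q1+Q2)/(Qtotal−Q3) x 100. Tests in triplicate.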

[3] = Antiapoptotic activity against serum deprivation-induced human SK-N-BE(2) cells assessed as improvement in cell health at 1 mM to 10 uM after 36 hrs incubation by DePsipher agent relative to 1.25% DMSO; format: functional
In short: as §1

[4] = Antiapoptotic activity against serum deprivation-induced human SK-N-BE(2) cells assessed as apoptotic cells at 1 mM to 10 uM after 36 hrs incubation by DePsipher agent relative to 1.25% DMSO; format: functional
In short: as §1

[5] = Antiapoptotic activity against serum deprivation-induced human SK-N-BE(2) cells assessed as improvement in cell health at 1 mM to 10 uM after 36 hrs incubation by DePsipher agent relative to non-induced cells; format: functional
In short: as §1

Work on C#CCN yielded an inhibition [1] of 19.9% and an Activity [2] of 79%.
C#CCN(C)[C@H](C)Cc1ccccc1 showed an inhibition [1] of 93.3% and an Activity [2] of 77%.
With C#CCN(CC#C)C12CC3CC(CC(C3)C1)C2 the Activity [3] was 9%, the inhibition [1] was 14% and the Activity [2] was 68%.
For C#CCN(Cc1ccccc1)C12CC3CC(CC(C3)C1)C2, the Activity [3] was 9%, the inhibition [1] was 20.1% and the Activity [2] was 70%.
With COCCOC(=O)C1=C(C)NC(C)=C(C(=O)OC(C)C)C1c1cccc([N+](=O)[O-])c1 (stereo not drawn) the Activity [2] was “inactive”.
For c1ccc(CNC23OC4C5C6CC(C7C6C4C72)C53)cc1 (stereo not drawn), the Activity [3] was 9%, the inhibition [1] was 14.6% and the Activity [2] was 67%.
For C#CC12OC3(O)C4C5CC(C6C5C3(C)C61)C42 (racemic), the Activity [3] was 9%, the Activity [4] was 0.5% and the inhibition [1] was “inactive”. The Activity [2] was 100% and the “improvement in cell health” value [5] was “Active”.
In the case of C#CCN1C2C3C4CC5C6C4C2C6(C)C1(O)C53 (racemic), the Activity [3] is reported as 9%, the inhibition [1] is reported as 10.8% and the Activity [2] is reported as 67%.
Compound C#CCN1C2C3C4CC5C6C4C2C6C1(O)C53 (racemic) has an Activity [3] of 9%, an inhibition [1] of 5.83% and an Activity [2] of 93%. The “improvement in cell health” value [5] was “Active”.
C#CCNC12OC3C4C5CC(C6C5C3(C)C61)C42 (racemic) showed an Activity [3] of 9%, an inhibition [1] of 11.7% and an Activity [2] of 97%. For the same compound, the “improvement in cell health” value [5] was “Active”.
For C#CCNC12OC3C4C5CC(C6C5C3C61)C42 (racemic), the Activity [3] was 9%, the inhibition [1] was “inactive” and the Activity [2] was 88%.
Compound OC1(C#Cc2ccccc2)C2C3CC4C5C3CC2C5C41 (racemic) has an Activity [3] of 9%, an Activity [4] of 2.8% and an inhibition [1] of 73.3%. The Activity [2] was 98% and the “improvement in cell health” value [5] was “Active”.
